ChEMBL document CHEMBL1147539, “Synthesis and biological evaluation of novel, selective, nonsteroidal glucocorticoid receptor antagonists” (Bioorg Med Chem Lett, 2004)

Experiments:
Glucocorticoid receptor [1] = target: T1, Glucocorticoid receptor (Homo sapiens, UniProt P04150)
T1 sequence (P04150 whole entry): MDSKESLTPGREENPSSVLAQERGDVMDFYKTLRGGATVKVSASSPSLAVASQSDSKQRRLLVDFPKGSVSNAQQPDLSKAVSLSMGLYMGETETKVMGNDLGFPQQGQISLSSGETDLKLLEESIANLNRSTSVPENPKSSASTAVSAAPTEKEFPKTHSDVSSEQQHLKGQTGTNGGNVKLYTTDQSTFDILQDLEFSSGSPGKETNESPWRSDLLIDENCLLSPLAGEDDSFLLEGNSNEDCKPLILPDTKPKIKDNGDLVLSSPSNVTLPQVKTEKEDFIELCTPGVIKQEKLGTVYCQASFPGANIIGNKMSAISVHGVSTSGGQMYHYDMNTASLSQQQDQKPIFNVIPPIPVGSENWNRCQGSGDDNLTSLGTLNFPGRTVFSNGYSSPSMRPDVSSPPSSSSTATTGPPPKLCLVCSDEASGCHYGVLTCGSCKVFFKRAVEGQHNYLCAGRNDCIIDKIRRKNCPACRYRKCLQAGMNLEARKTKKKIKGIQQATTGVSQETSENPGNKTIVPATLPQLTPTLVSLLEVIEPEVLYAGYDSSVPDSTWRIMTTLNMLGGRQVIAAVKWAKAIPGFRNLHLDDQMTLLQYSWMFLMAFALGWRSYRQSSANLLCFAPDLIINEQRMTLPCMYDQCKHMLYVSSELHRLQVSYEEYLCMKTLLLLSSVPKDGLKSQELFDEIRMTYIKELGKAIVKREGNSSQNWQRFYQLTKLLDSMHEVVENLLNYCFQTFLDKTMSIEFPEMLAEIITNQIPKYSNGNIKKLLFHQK

Androgen receptor = target: T2, Androgen receptor (Homo sapiens, UniProt P10275); test: Displacement of [3H]mibolerone from human Androgen receptor
T2 sequence (P10275 whole entry): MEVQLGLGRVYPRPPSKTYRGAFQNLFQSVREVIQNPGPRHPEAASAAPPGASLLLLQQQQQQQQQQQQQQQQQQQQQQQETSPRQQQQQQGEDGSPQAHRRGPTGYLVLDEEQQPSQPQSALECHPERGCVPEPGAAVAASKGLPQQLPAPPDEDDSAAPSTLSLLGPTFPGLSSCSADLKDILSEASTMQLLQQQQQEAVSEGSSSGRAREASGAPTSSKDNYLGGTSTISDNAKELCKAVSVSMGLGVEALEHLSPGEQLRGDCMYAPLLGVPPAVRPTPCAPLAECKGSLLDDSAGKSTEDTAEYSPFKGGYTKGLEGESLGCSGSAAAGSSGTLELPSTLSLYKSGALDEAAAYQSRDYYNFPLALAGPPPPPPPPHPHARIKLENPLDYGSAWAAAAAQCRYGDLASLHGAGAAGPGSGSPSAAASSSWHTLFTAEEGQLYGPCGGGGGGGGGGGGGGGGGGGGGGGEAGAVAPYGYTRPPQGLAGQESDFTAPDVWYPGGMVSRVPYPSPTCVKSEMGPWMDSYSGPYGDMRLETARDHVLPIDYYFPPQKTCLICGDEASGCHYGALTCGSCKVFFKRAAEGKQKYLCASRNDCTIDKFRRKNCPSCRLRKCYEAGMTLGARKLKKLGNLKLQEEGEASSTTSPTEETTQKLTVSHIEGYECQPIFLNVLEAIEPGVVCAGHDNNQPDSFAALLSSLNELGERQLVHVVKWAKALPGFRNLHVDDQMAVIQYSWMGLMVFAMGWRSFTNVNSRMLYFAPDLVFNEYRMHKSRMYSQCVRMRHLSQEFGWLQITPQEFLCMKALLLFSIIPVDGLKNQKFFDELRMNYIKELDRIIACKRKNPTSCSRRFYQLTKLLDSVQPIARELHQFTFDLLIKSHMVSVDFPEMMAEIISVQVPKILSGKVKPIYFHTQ

Glucocorticoid receptor [2] = target: T1, Glucocorticoid receptor; test: Displacement of [3H]dexamethasone from human Glucocorticoid receptor (GR)
Glucocorticoid receptor [3] = target: T1, Glucocorticoid receptor; test: Effect on human Glucocorticoid receptor (GR) in a whole cell assay to measure functional cellular GR-antagonism (GRAF)
[4] = target: T3, Mineralocorticoid receptor (Homo sapiens, UniProt P08235); test: Displacement of [3H]aldosterone from human Mineralocorticoid receptor
T3 sequence (P08235 whole entry): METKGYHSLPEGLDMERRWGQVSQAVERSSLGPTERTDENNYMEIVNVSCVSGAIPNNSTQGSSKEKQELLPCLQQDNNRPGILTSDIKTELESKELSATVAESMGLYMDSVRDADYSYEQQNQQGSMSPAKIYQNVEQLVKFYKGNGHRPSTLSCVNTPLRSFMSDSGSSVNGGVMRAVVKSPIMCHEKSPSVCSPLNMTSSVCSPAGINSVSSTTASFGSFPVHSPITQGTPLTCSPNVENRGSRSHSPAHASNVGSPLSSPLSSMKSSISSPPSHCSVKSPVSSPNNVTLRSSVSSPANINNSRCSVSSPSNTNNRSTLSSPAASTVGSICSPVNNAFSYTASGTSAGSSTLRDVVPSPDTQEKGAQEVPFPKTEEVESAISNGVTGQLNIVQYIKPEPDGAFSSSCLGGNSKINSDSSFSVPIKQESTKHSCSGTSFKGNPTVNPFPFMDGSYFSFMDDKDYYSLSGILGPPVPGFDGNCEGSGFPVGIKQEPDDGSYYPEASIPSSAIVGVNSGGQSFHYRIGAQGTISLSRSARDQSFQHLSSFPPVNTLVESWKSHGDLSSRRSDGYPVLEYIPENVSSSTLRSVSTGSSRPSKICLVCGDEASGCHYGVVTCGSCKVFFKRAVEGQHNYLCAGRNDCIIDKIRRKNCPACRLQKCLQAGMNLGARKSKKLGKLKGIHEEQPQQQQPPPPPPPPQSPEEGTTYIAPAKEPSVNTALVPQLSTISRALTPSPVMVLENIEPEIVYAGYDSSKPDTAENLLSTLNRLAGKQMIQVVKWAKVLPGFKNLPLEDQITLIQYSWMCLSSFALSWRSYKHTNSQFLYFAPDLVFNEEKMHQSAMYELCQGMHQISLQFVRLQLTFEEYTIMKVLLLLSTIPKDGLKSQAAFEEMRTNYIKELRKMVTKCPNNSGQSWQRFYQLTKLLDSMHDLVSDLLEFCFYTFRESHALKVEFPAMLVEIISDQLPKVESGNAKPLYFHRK
Summary of the method: (§1)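 Human steroid receptor (PR, MR, AR, ERα) binding measured by radioligand displacement, with IC50s determined in duplicate. Values without a range come from a single experiment, and values with a range are geometric means of repeat experiments.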

Glucocorticoid receptor [5] = target: T1, Glucocorticoid receptor; test: Displacement of [3H]dexamethasone from human Glucocorticoid receptor (GR); Value ranges from 1382-1049 nM
Summary of the method: (§2)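 Binding to human GR; IC50 reported as the geometric mean of two experiments (three for some values), each run in duplicate, with the range of the experiments given.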

Progesterone receptor = target: T4, Progesterone receptor (Homo sapiens, UniProt P06401); test: Displacement of [3H]progesterone from human Progesterone receptor
T4 sequence (P06401 whole entry): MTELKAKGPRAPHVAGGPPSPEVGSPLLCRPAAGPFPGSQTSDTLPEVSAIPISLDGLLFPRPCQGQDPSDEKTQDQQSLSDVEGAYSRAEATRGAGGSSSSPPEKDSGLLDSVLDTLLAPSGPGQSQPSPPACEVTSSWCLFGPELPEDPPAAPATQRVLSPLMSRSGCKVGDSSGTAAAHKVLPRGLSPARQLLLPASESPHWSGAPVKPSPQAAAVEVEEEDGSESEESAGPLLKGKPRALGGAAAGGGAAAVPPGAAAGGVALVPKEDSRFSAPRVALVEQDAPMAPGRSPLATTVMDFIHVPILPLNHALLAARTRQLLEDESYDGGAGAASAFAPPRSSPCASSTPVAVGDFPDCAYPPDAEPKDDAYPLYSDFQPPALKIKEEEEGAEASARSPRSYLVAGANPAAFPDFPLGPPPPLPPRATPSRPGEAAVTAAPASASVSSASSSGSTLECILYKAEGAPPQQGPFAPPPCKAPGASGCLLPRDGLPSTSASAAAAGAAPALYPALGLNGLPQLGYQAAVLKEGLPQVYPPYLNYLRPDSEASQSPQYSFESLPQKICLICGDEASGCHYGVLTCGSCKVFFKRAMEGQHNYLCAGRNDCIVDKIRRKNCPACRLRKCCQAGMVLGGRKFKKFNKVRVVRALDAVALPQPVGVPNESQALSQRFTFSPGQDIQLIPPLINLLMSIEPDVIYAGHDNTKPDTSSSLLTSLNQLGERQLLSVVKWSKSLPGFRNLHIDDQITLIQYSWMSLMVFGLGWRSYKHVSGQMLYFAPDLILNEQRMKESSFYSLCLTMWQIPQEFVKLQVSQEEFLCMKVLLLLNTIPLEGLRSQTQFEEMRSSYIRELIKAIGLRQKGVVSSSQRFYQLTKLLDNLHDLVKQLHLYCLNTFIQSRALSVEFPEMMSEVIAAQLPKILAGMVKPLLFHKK
Summary of the method: as §1

Glucocorticoid receptor [6] = target: T1, Glucocorticoid receptor; remark: listed apart in the source
Glucocorticoid receptor [7] = target: T1, Glucocorticoid receptor; test: Displacement of [3H]dexamethasone from human Glucocorticoid receptor (GR); Value ranges from 1428-1433 nM
Summary of the method: as §2

Glucocorticoid receptor [8] = target: T1, Glucocorticoid receptor; test: Displacement of [3H]dexamethasone from human Glucocorticoid receptor (GR); […]
Glucocorticoid receptor [9] = target: T1, Glucocorticoid receptor; test: Displacement of [3H]dexamethasone from human Glucocorticoid receptor (GR); Value ranges from 159-161 nM
Summary of the method: as §2

Glucocorticoid receptor [10] = target: T1, Glucocorticoid receptor; test: Displacement of [3H]dexamethasone from human Glucocorticoid receptor (GR); Value ranges from 5-6 nM
Summary of the method: as §2

Glucocorticoid receptor [11] = target: T1, Glucocorticoid receptor; test: Displacement of [3H]dexamethasone from human Glucocorticoid receptor (GR); Value ranges from 3-4 nM
Summary of the method: as §2

Work on `COc1cccc2c1-c1ccc(NS(C)(=O)=O)cc1C(c1cccnc1)O2` (configuration not stated) yielded an IC50 (Glucocorticoid receptor [1]) of 0.46 µM.

`COc1cccc2c1-c1ccc(NS(C)(=O)=O)cc1C(c1cc(C)cc(C)c1)O2` (configuration not stated) was tested, and the IC50 (Androgen receptor) was over 10 µM, the IC50 (Glucocorticoid receptor [2]) was 0.002 µM and the IC50 (Glucocorticoid receptor [3]) was 0.078 µM. The IC50 [4] was 1.22 µM.

`COC(=O)c1cccc2c1-c1ccc(NS(C)(=O)=O)cc1C(c1ccccc1)O2` (configuration not stated) gave an IC50 (Glucocorticoid receptor [5]) of 1.2 µM.

`COc1cccc2c1-c1ccc(NS(C)(=O)=O)cc1C(c1cccc(C)c1)O2` (configuration not stated) showed an IC50 (Androgen receptor) of over 10 µM, an IC50 (Glucocorticoid receptor [2]) of 0.001 µM and an IC50 (Glucocorticoid receptor [3]) of 0.021 µM. The IC50 [4] was 0.333 µM and the IC50 (Progesterone receptor) was 0.236 µM.

`COc1cccc2c1-c1ccc(NC(=O)c3ccccc3)cc1C(c1ccccc1)O2` (configuration not stated) showed an IC50 (Glucocorticoid receptor [3]) of 0.289 µM and an IC50 (Glucocorticoid receptor [6]) of 0.404 µM.

Compound `COc1cccc2c1-c1ccc(NS(C)(=O)=O)cc1C(c1ccccn1)O2` (configuration not stated) has an IC50 (Glucocorticoid receptor [7]) of 1.43 µM.

`COc1cccc2c1-c1ccc(NS(C)(=O)=O)cc1C(C1CCCCC1)O2` (configuration not stated) gave an IC50 (Glucocorticoid receptor [8]) of 0.047 µM and an IC50 (Glucocorticoid receptor [3]) of 0.63 µM.

Work on `CCC(=O)Nc1ccc2c(c1)C(c1ccccc1)Oc1cccc(OC)c1-2` (configuration not stated) yielded an IC50 (Glucocorticoid receptor [3]) of 0.124 µM and an IC50 (Glucocorticoid receptor [9]) of 0.16 µM.

With `COc1cccc(C2Oc3cccc(OC)c3-c3ccc(NS(C)(=O)=O)cc32)c1` (configuration not stated) the IC50 (Glucocorticoid receptor [10]) was 0.006 µM and the IC50 (Glucocorticoid receptor [3]) was 0.122 µM.

In the case of `COc1cccc2c1-c1ccc(NS(C)(=O)=O)cc1C(c1ccc(Cl)c(Cl)c1)O2` (configuration not stated), the IC50 (Glucocorticoid receptor [11]) is reported as 0.003 µM and the IC50 (Glucocorticoid receptor [3]) is reported as 0.378 µM.
